Hits are enriched below; roughly 2.8% of the tested compounds scored in any of these assays.
EBI2 antag = antagonists of human EBI2 receptor. P32249. EBI2 beta-arrestin recruitment, luminescence, 7a,25-OHC stimulated. inhibition, % at 5 µM. 360,000 compounds, 0.81% hits. AID 651636; in the data active = inhibition above about 38%;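 also: enzyme fragment complementation signal reports receptor beta-arrestin coupling in cells; 0% = agonist plus DMSO wells and 100% = wells without agonist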
Target sequence (P32249 whole entry, looked up, the tested form may be a part): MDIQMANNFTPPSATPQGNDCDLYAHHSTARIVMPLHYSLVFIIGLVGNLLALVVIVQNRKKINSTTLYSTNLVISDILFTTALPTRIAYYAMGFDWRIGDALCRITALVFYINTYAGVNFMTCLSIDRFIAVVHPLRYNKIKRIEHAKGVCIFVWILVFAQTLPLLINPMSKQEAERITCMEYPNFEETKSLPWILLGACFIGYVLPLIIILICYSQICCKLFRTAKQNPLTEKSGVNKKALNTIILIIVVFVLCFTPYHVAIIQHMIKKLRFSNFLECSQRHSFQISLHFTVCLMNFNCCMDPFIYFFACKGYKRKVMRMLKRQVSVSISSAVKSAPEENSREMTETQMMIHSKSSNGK
MC4R antag cAMP = antagonists of human melanocortin 4 receptor (MC4R); MC4R-expressing cells, MTII-stimulated cAMP, LANCE TR-FRET; 360,000 compounds, 0.48% hits; inhibition, % at 6.5 µM;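 active = inhibition above its plate's cutoff, the mean of tested wells on that plate plus 3 SD, cut at about 29% in these data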;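 also: 0% = Melanotan II alone and 100% = Melanotan II plus saturating MCL0020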
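material = U2OS cells stably expressing human melanocortin 4 receptor (MC4R) | also added = Melanotan II challenge | dosing = single nominal compound dose of 6.5 µM | detection = TR-FRET with Eu-cAMP and labeled anti-cAMP, 671 nm | replication = singlicate | timing = compound 30 min, challenge 1 h, detection 1 h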
HTR2A ag = mouse HTR2A agonism via beta-arrestin recruitment; P35363; CHO-K1 mHTR2A beta-arrestin complementation, luminescence; percent of 30 µM serotonin response; activation, % at 7.6 µM; 360,000 compounds, 0.66% hits;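 active = activation above a run cutoff, the mean activation of all tested compounds plus 3 SD, cut at about 14% in these data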;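 also: 0% = plate median of compound wells and 100% = 30 µM serotonin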
MC4R ag barr = activates human MC4R beta-arrestin recruitment. U2OS MC4R beta-arrestin complementation, luminescence; percent of melanotan II response, DMSO zero. P32245. 360,000 compounds, 0.98% hits. AID 540308. activation, % at 8.9 µM;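 active = activation above a per-plate cutoff, the mean activation of sample wells on that plate plus 3 SD, cut at about 8% in these data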
cAMP nonselect = U2OS forskolin cAMP inhibition counter-screen | shares compounds with MC4R antag cAMP | parental U2OS, LANCE TR-FRET | inhibition, % at 6.5 µM | 1,600 compounds, 26% hits;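 active = mean inhibition over triplicates above the low-control well mean plus 3 SD, set per campaign, cut at about 13% in these data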;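 also: signal is single emission at 671 nm which falls as cellular cAMP rises; 0% = forskolin-stimulated wells and 100% = buffer without forskolin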
MC4R antag conf = human MC4R cAMP antagonism confirmation. shares compounds with MC4R antag cAMP. MC4R-expressing cells, MTII-stimulated cAMP, TR-FRET. inhibition, % at 6.5 µM. 1,600 compounds, 27% hits; in the data active = inhibition above about 29%;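 also: 0% = agonist stimulated wells alone and 100% = agonist stimulated wells plus saturating reference antagonist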
Starred values were filed as active, the others as inactive; . = not tested or not shown; + = active, no number; ! = not confirmed by another sample.

SMILES | EBI2 antag | MC4R antag cAMP | HTR2A ag | MC4R ag barr | cAMP nonselect | MC4R antag conf
O=C(O)C1CCC(C(=O)O)SS1 (stereo not given) | -3 | 5 | -6 | 0 | . | .
CCOC(=O)COc1ccc2c(=O)c(-c3ccccc3)coc2c1 | -3 | 39* | -8 | -1 | 19* | 43*
C=CCOC1=CS(=O)(=O)N(Cc2ccc(Br)cc2)c2ccc(Br)cc21 | 5 | 2 | -7 | -1 | . | .
Fc1ccc(NC(=S)Nc2ccc3nccnc3c2)cc1 | -9 | 36* | 1 | 2 | -2 | -1
COc1ccc(N2CCN(C(CNC(=O)C(=O)NCc3ccc4c(c3)OCO4)c3ccco3)CC2)cc1 (stereo not given) | 13 | 29* | 1 | 3 | 4 | -4
O=C(O)c1cc(-c2ccc(Cl)s2)nc2ccccc12 | 13 | 34* | -1 | 1 | 12 | 28
COC(=O)CNC(c1ccccc1)c1cc(Br)ccc1NC(=O)CCN1CCOCC1 (stereo not given) | 6 | 29* | 2 | 2 | 6 | -5
COc1cccc(OC)c1C(=O)NC(=O)Nc1c(C)cccc1C | -2 | 29* | 5 | -2 | 0 | 0
CCOC(=O)c1c(-c2ccc(C)o2)csc1NC(=O)COC(=O)c1cccs1 | 9 | 31* | -1 | -1 | 4 | 15
O=C(c1c(F)cccc1F)N1CCC(n2nnc3cc(C(F)(F)F)ccc32)CC1 | -3 | 31* | 2 | 0 | -1 | -2
CC(C)NS(=O)(=O)c1ccc(CCC(=O)N2CCC(C(N)=O)CC2)cc1 | 1 | 31* | -2 | 0 | 4 | 9
CCc1cc(-c2nnn(CCC3COCCO3)c2C(C)(C)O)ccc1-c1cn(CCc2c[nH]c3ccccc23)nn1 (stereo not given) | 4 | 11 | -5 | -1 | . | .
COCCCN1C(=O)C(CC(=O)NC2CC2)CC(C(=O)N(C(C)C)C(C)C)=C1C (stereo not given) | -8 | . | 2 | . | . | .
CCOC(=O)CSc1nc2ccc(Nc3nc(N4CCOCC4)nc(N4CCOCC4)n3)cc2s1 | -7 | 30* | 3 | -1 | -16 | 27
Cc1ccc(N2C(=O)c3cccc([N+](=O)[O-])c3C2=O)cc1C | 4 | 42* | 9 | -1 | 23* | 45*
CCOC(=O)CSc1nnc(NC(=O)c2cccc([N+](=O)[O-])c2)s1 | 1 | 39* | 2 | -1 | 3 | 0
CC(=O)c1ccc(-c2cnc3c(NC=O)cc(-c4cccc(C(=O)N(C)C)c4)cn23)cc1 | 1 | -1 | 6 | 3 | . | .
Cc1ccc(S(=O)(=O)NCC(=O)OCC(=O)c2cccs2)cc1 | -9 | 38* | -2 | -1 | 7 | 13
CCSc1nnc(NC(=O)c2nc(S(=O)(=O)Cc3ccc(F)cc3)ncc2Cl)s1 | 16 | 49* | -4 | -2 | 14* | 20
Cc1ccc(C(=O)Nc2nnc(COCCO)s2)cc1 | 0 | -1 | 8 | -1 | . | .
CCOC(=O)/C(C#N)=C\c1cc(OC)c(OC)cc1[N+](=O)[O-] | -8 | 5 | 2 | -1 | . | .
CS(=O)(=O)N(CC(=O)N1CCCC1)c1cccc(C(F)(F)F)c1 | -2 | 6 | -2 | 0 | . | .
O=C(CC1C(=O)NCCN1Cc1ccc(-c2ccccc2)cc1)NCCCn1ccnc1 (stereo not given) | -2 | 31* | 1 | 1 | -14 | -24
COc1ccc(NC(=O)c2cc(C3CCCCN3C(=O)c3ccc(NC(C)=O)cc3)on2)c(C)c1 (stereo not given) | 13 | 6 | -3 | -2 | . | .
O=S(=O)(c1ccc(F)cc1)N1CCN(c2nc(-c3cccnc3)nc3ccccc23)CC1 | 2 | 30* | 2 | 4 | 6 | 23
SMILES | EBI2 antag | MC4R antag cAMP | HTR2A ag | MC4R ag barr | cAMP nonselect | MC4R antag conf
CCN(CC(=O)Nc1ccc(OC)cc1)C(=O)Cc1ccc(OC)c(S(=O)(=O)N2CCOCC2)c1 | 2 | 13 | 4 | -2 | . | .
COc1ccc(N2CCN(C(c3cccs3)C(C)NC(=O)c3ccc4c(c3)OCO4)CC2)cc1 (stereo not given) | 12 | 34* | 3 | 1 | -3 | -10
Fc1cccc(Cl)c1/C=N/Nc1ccccn1 | -9 | -3 | 3 | 4 | . | .
COc1cc2ccnc(C=NO)c2cc1OC | -9 | 4 | 7 | 2 | . | .
Cc1cccc(C)c1NC(=O)C1(C)CSCC(=O)N1CCCN1CCOCC1 (stereo not given) | -2 | . | 1 | . | . | .
CC(=O)N1CCOc2ccc(S(=O)(=O)N3CCC(C(=O)Nc4ccc(F)cc4)CC3)cc21 | -7 | 2 | -5 | -2 | . | .

From PubChem
